Compound activity: PubChem BioAssay, several laboratories
Only some compounds are listed: those with a hit (about 0.95% of all), similar ones and a draw of the others.
HNF4A DNA FP = change in binding of human HNF4 alpha to DNA; HNF4a-FITC DNA binding, fluorescence polarization, 1 h; activity change, % at 10 µM; 0.3% of 360,000 active; AID 1224865; in the data active = activity change above about 30%, passing the limit was not always enough
ASAP1 GAP inh = blocks human ASAP1-stimulated Arf1 GTP hydrolysis | Q9ULH1 | GDP FP detection | inhibition, % at 16.5 µM | 0.19% of 360,000 active; in the data active = inhibition above about 25%
Target sequence (Q9ULH1 325-724 limits assumed): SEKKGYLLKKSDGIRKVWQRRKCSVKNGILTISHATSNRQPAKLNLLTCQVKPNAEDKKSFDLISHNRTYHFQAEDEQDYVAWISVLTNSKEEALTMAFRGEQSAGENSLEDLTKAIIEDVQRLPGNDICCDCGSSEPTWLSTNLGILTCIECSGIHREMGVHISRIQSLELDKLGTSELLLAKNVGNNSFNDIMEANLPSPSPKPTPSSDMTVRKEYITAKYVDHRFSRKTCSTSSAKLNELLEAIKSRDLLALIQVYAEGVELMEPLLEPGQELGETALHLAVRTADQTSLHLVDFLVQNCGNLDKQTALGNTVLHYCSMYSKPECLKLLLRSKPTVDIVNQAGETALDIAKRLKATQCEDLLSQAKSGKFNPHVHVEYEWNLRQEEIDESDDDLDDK
CSN inh = blocks human CSN-mediated cullin deneddylation | 0.38% of 360,000 active | Q92905 | inhibition, % at 12.5 µM | Purified CSN, SCF-Nedd8-OG deneddylation, fluorescence polarization | AID 651999;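 active = pattern-corrected inhibition above about 35%, with an unprinted fluorescence ratio check between 0.5 and 1.5, limit read from the data, passing the limit was not always enough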
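Test system: Human Csn5 produced in HEK293T cells | Compound: 12.5 µM single point | Times: 90 min, room temperature | Signal: Fluorescence polarization readout | Read-out basis: % inhibition of substrate cleavage by Csn5 | Controls: no-enzyme wells high, enzyme-with-substrate wells low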
ARFGAP1 inh = inhibits rat ARF GTPase activating protein 1. Arfgap1-stimulated ARF1 GTP hydrolysis, GDP FP detection. inhibition, % at 16.5 µM. 0.26% of 360,000 active. AID 651572;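 active = inhibition above a per-plate limit, mean inhibition of low control wells plus 3 SD, cut at about 25% in these data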
Target sequence (Q62848 1-136 limits assumed): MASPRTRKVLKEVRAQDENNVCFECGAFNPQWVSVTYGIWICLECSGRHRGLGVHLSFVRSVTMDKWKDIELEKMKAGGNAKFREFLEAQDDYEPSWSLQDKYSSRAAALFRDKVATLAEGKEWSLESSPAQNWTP
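Material: truncated rat Arfgap1 GAP domain; Incubation: compound-enzyme preincubation 20 min, reaction 120 min, detection 60 min, 25 °C; Read-out: percent inhibition of Arfgap1-stimulated GTP hydrolysis; Technique: FP, GDP Alexa 633 tracer displaced from anti-GDP antibody, 620/688 nm; Controls: No-Arfgap1 wells (100%) versus DMSO full-reaction wells (0%); Replication: single well per compound.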
A number is an active result; – = inactive; · = no result shown; ! = not confirmed by another sample.

SMILES	HNF4A DNA FP	ASAP1 GAP inh	CSN inh	ARFGAP1 inh
CCOc1cc2c(C#N)c(N3CCCC3)nc(N)c2c(N)n1	–	–	–	–
O=C(CN1CCCN(S(=O)(=O)c2ccc(F)cc2)CC1)Nc1c(Cl)cccc1Cl	–	–	109	–
CCOC(=O)C1CCN(c2cc(=O)n(C3CCCCC3)c(=O)[nH]2)CC1	40	–	–	–
COCc1cc(N2CCN(C(=O)OC(C)(C)C)C[C@@H]2C)ccc1N1CCN(Cc2ccccc2)[C@@H](C)C1	·	–	·	–
COc1ccc(/C=C(\C#N)c2nc3ccccc3[nH]2)cc1O	–	–	–	–
Cc1ccc(C(=O)NNC(=O)CSc2nnc3c(n2)[nH]c2ccc(F)cc23)cc1	–	–	43	–
CCCCN(CC)CCNC(=O)c1cc2c(-c3ccc(Cl)cc3)nn(C)c2s1	–	–	–	–
O=C1NC[C@H](c2ccccc2)N(CCC23CC4CC(CC(C4)C2)C3)C1=O	–	–	74	–
Cc1cc(/C=C2/C(=N)N3C(=NC2=O)SN=C3S(C)(=O)=O)c(C)n1-c1ccccc1F	–	–	–	–
O=C(COc1ccc(/C=N/NC(=O)c2ccccc2O)cc1)Nc1ccc([N+](=O)[O-])cc1	–	–	43	–
CS(=O)(=O)Nc1cccc(C2=NN(S(C)(=O)=O)C(c3ccc4c(c3)OCO4)C2)c1 (stereo not drawn)	36	–	–	–
CSc1nsc(/C=C/Nc2ccc(O)cc2C)c1C#N	–	–	–	–
Cc1ccc(Cn2c(=N)n(CC(=O)c3ccc([N+](=O)[O-])cc3)c3ccccc32)cc1	64	–	42	–
COCCNC(=O)CCc1nnc(Cc2ccc(-c3ccccc3)cc2)o1	–	–	115	–
CCCC[n+]1ccn(-c2nc3ccccc3nc2[N-]S(=O)(=O)c2ccc(Br)cc2)c1	–	–	41	–
O/C(=C\c1ccc2ccccc2n1)c1ccc(O)cc1O	65	–	–	–
O=[N+]([O-])c1ccc(N/N=C2\CC3CC=CC23)c([N+](=O)[O-])c1 (stereo not drawn)	–	–	–	–
CCc1cc(C(=O)OC)c(NC(=O)CC2Nc3cc(C)c(C)cc3NC2=O)s1 (stereo not drawn)	61	–	–	–
CCCN1CCN(C(=O)Cn2ncc3c([nH]c4ccc(C)cc43)c2=O)CC1	–	–	–	–
O=C(OCc1cc(=O)n2c(n1)sc1ccccc12)c1ccc2c(=O)n3c(nc2c1)CCC3	–	–	36	–
O=C(CCC(=O)c1cccs1)OCC(=O)N1CCN(C(=O)c2ccco2)CC1	35	–	–	–
COc1ccccc1/C=N/n1cnnc1	–	–	–	–
CCCCC(=O)N1CCN(c2nc3ccc(OCC)cc3s2)CC1	–	–	63	–
Nc1ccc2c(c1)Cc1cc([N+](=O)[O-])ccc1-2	37	–	–	–
COc1ccccc1Cc1c(-c2ccc(F)cc2)nc2ccc(Cl)cn12	–	–	–	–
SMILES	HNF4A DNA FP	ASAP1 GAP inh	CSN inh	ARFGAP1 inh
O=C(COC(=O)c1ccc(S(=O)(=O)NCc2ccco2)cc1)Nc1ccccc1	–	–	37	–
CC(=O)N(c1ccc2oc(=O)sc2c1)S(=O)(=O)c1cccc2cccnc12	31	–	–	–
Cc1cc(C)cc(NC(=O)Cn2nnc(C(=O)NCCc3ccccc3)c2N)c1	–	–	37	–
COc1ccc2c(CC(=O)NNC(=O)c3cccs3)coc2c1	–	–	–	–
Cc1c(Cc2ccccc2)c(=O)oc2cc(OCC(=O)N3CCC(C(=O)O)CC3)ccc12	–	–	–	–
CSc1nsc(SC)c1-c1ccc(Cl)cc1	–	–	–	–
Cc1nnc2ccc(-c3cccc(NC(=O)c4ccc(Br)o4)c3)nn12	–	–	–	–
CCCn1c(N)c(N(CCOC)C(=O)c2cc(C)cc(C)c2)c(=O)[nH]c1=O	35	–	–	–
COc1cc(/C=N/NC(=O)c2cccc([N+](=O)[O-])c2)ccc1OCc1ccccc1	–	–	–	–
O=C(COC(=O)c1ccc(S(=O)(=O)NCc2ccco2)cc1)Nc1ccc(Cl)cn1	–	–	48	–
CCN(CC)c1ccc(NC2CC(=O)N(CCc3ccc(OC)cc3)C2=O)cc1 (stereo not drawn)	57	–	51	–
COc1ccc(-n2nc(C(=O)Nc3ccc(OC)c(OC)c3)c3c4ccccc4n(C)c3c2=O)cc1	–	–	48	–
Cc1cccc(NC(=O)c2cc(-c3cc(C)cc(C)c3O)n[nH]2)c1	31	–	–	–
Cc1c(C)c(C)c(S(=O)(=O)NCCC(=O)N2CCN(Cc3ccc(C#N)cc3)CC2)c(C)c1C	–	–	–	–
COc1ccc(-c2ccc(C3C(C#N)=C(N)Oc4n[nH]c(C)c43)o2)cc1 (stereo not drawn)	61	–	–	–
Cc1ccnc(NS(=O)(=O)c2ccc(NC(=O)Cc3c(F)cccc3Cl)cc2)n1	48	–	–	–
Cc1sc2ncnc(N3CCC(C(=O)Nc4ccc(Cl)c(Cl)c4)CC3)c2c1C	–	–	–	–
C#CCn1cc(/C=N/NC(=O)COc2cccc3cccnc23)c2ccccc21	–	–	–	–
CC(C)Cc1nnc(NC(=O)c2cccc(S(=O)(=O)N3CCOCC3)c2)s1	–	–	–	–
COc1ccccc1NC(=O)Cn1nnc(-c2ccccc2NC(=O)c2cccs2)n1	–	–	37	–
Cc1ccc(NC(=O)Cn2nnc(C(=O)NCCc3ccccc3)c2N)c(C)c1	–	·	55	·
CC(=O)N(\C=C/C=C/C=C1\Sc2ccccc2C1=O)c1ccccc1	49	–	–	–
CC(=O)c1c(C)[nH]c(C(=O)COC(=O)c2ccc3c(=O)n4c(nc3c2)CCC4)c1C	–	–	–	–
N#C/C(=C\c1ccc(N2CCOCC2)o1)c1ccccc1	78	–	–	–
NC(=O)CSc1nnc(-c2ccccn2)n1N	–	–	–	–
SMILES	HNF4A DNA FP	ASAP1 GAP inh	CSN inh	ARFGAP1 inh
Cc1ccc(C(=O)CN(CCCC(N)=O)C(=O)c2ccncc2)cc1	–	–	–	–
Cc1ccc2nc(N3C(=O)C(O)=C(C(=O)c4ccc(C)o4)C3c3ccco3)sc2c1 (stereo not drawn)	–	–	–	–
O=C(NCC1CCN(C(=O)C(=O)c2cc3ccccc3o2)CC1)c1ccncc1	·	–	·	–
Oc1c(C=Nc2ccccc2)sc2ccccc12	37	–	–	–
CCS(=O)(=O)N1N=C(c2ccc(NS(C)(=O)=O)cc2)CC1c1ccccc1 (stereo not drawn)	86	–	35	–
N#C/C(=C/c1ccc(N2CCOCC2)o1)c1nc2ccccc2[nH]1	–	–	–	–
CN(Cc1cnn(-c2ccccc2)c1)C(=O)c1ccc(S(=O)(=O)NCc2ccco2)cc1	–	–	45	–
CCN(C(=O)COC(=O)Cn1c(=O)oc2ccccc21)c1c(N)n(Cc2ccccc2)c(=O)[nH]c1=O	–	–	–	–
Cc1c(N=C2Nc3cccc4cccc2c34)c(=O)n(-c2ccccc2)n1C	43!	–	–	–
